Experimental data as given in ChEMBL document CHEMBL1135640, “Synthesis and antitumor activity of new derivatives of xanthen-9-one-4-acetic acid” (J Med Chem, 2002).
pIC50: −log10 of the molar value.

Key:
[1] = organism: Homo sapiens; assay: Potency ratio as the ratio of IC50 of DMXXA against human monocytes to that of the IC50 against human monocytes.; format: ADME
[2] = Potency ratio against macrophages.; format: ADME
[3] = Compound was tested for toxicity induced in murine macrophage; conditions: Mus musculus
In short: (§1)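 Resident mouse peritoneal cells recovered by PBS–heparin (10 U/mL) lavage, adhered 2 h at 37 °C in RPMI 1640 + 5% FCS. Macrophages plated at 1 × 10⁴/well with graded drug concentrations for 24 h (triplicate wells). C13* cells (2 × 10³/well) then added, cocultured 24 h, MTT read-out. Specific cytotoxicity = [OD(macrophages+C13*) − OD(macrophages)]/OD(C13*). IC50 with 95% limits by Litchfield–Wilcoxon.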

[4] = organism: Mus musculus; assay: Potency ratio as the ratio of IC50 of DMXXA against murine macrophages to that of the IC50 against murine macrophages; format: ADME
[5] = Compound was tested for toxicity induced in human monocyte
In short: (§2)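 Adherent human peripheral blood mononuclear cells (Ficoll-isolated, 2 h adhesion at 37 °C, nonadherent cells washed off) exposed 24 h to 25, 50, 100 μM test agent, triplicate wells per dose. Medium then replaced with C13* ovarian carcinoma cells (2 × 10³/well), cocultured 24 h, lysis read by MTT. IC50 with 95% confidence limits by Litchfield–Wilcoxon; three experiments in triplicate.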

[6] = test system: C13; assay: In vitro cytotoxicity against C13 tumor cell line; format: functional, cell-based; conditions: Homo sapiens
In short: (§3)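 Cisplatin-resistant C13* human ovarian adenocarcinoma cells, kept in RPMI 1640 with 10% heat-inactivated FCS and 2 mM L-glutamine, seeded and treated 24 h later with graded concentrations for 24 h. Viability by MTT (4 h, 37 °C; DMSO solubilization; 570 nm, reference 630 nm). IC50 with 95% confidence limits by Litchfield–Wilcoxon; three experiments in triplicate.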

[7] = Compound was tested for toxicity induced in murine macrophage; b indicates Not detected; conditions: mouse; in short: as §1
[8] = test system: C13; assay: In vitro cytotoxicity against C13 tumor cell line; Not detected; format: functional, cell-based, Homo sapiens; in short: as §3
[9] = Compound was tested for toxicity induced in human monocyte; b indicates Not detected; in short: as §2

Potency ratio [1]	Potency ratio [2]	Potency ratio [4]	SMILES	pIC50 [3]	pIC50 [5]	pIC50 [6]	Potency ratio [7]	IC50 [8]	IC50 [9]
0.8	0.5	3.4	C=CCOc1ccc2c(=O)c3cccc(CC(=O)OC)c3oc2c1	4.21	3.94	3.29			
0.8	1.3	0.9	CC1(C)Cc2c(ccc3c(=O)c4cccc(CC(=O)O)c4oc23)O1	3.66	3.76	3.22			
			C=C(C)COc1ccc2c(=O)c3cccc(CC(=O)OC)c3oc2c1C		4.07	3.31	Not detected		
2.1	4.1	0.8	CC(C)=CCOc1ccc2c(=O)c3cccc(CC(=O)O)c3oc2c1	3.58	4.19	3.20			
1.8	3	1	COC(=O)Cc1cccc2c(=O)c3ccc(OCC=C(C)C)c(C)c3oc12	3.65	4.13	3.15			
2.5	0.6	6.9	COC(=O)Cc1cccc2c(=O)c3ccc4c(c3oc12)C=CC(C)(C)O4	4.52	4.27			Not detected	
1.6	0.9	2.7	C=C(C)COc1ccc2c(=O)c3cccc(CC(=O)O)c3oc2c1C	4.11	4.06	3.35			
		0.6	C#CCOc1ccc2c(=O)c3cccc(CC(=O)OC)c3oc2c1C	3.43		3.39			Not detected
2	1.2	2.5	COC(=O)Cc1cccc2c(=O)c3ccc4c(c3oc12)CC(C)O4 (stereo not drawn)	4.08	4.17			Not detected	
		1	C=CCOc1ccc2c(=O)c3cccc(CC(=O)O)c3oc2c1	3.66		3.29			Not detected
0.7	0.9	1.3	CC1Cc2c(ccc3c(=O)c4cccc(CC(=O)O)c4oc23)O1 (stereo not drawn)	3.80	3.75	3.15			
1.8	2.7	1	COC(=O)Cc1cccc2c(=O)c3ccc4c(c3oc12)CC(C)(C)O4	3.70	4.13	3.26			
		5	Cc1cc2c(ccc3c(=O)c4cccc(CC(=O)O)c4oc32)o1	4.38				Not detected	Not detected
0.5	0.2	4.7	CC1(C)C=Cc2c(ccc3c(=O)c4cccc(CC(=O)O)c4oc23)O1	4.35	3.59	3.14			
1.2	0.7	2.9	CC1(C)CCc2c(ccc3c(=O)c4cccc(CC(=O)O)c4oc23)O1	4.15	3.97			Not detected	
		2.6	COC(=O)Cc1cccc2c(=O)c3ccc4oc(C)cc4c3oc12	4.09				Not detected	Not detected
			Cc1ccc2c(=O)c3cccc(CC(=O)O)c3oc2c1C [VADIMEZAN]	3.67	3.87	3.21			
